# Reference: ChEMBL document CHEMBL3046823, “Insect muscarinic acetylcholine receptor: pharmacological and toxicological profiles of antagonists and agonists” (J Agric Food Chem, 2007)
# Tests used:
# [1] = target: Muscarinic acetylcholine receptor DM1 (Drosophila melanogaster) (UniProt P16395); assay: Displacement of [3H]AF-DX 384 from Drosophila melanogaster mAChR at 100000 nM by scintillation counting
# [2] = target: Muscarinic acetylcholine receptor DM1 (Drosophila melanogaster) (UniProt P16395); assay: Displacement of [3H]QNB from Drosophila melanogaster mAChR at 100000 nM by scintillation counting
# Musca domestica [3] = assay: Toxicity to Musca domestica (house fly) assessed as mortality at 7.5 ug/fly measured after 2.5 hr; assay type: functional
# Method in brief: (§1)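 Insecticide-susceptible adult female Musca (~25 mg) received PPP (2.5 µg/fly in 0.5 µL acetone, abdominal ventrum), then 90 min at room temperature. The compound (active ingredient) was given by intrathoracic injection in 0.22 µL water or 25-50% Me2SO/water. Mortality was scored at 0.5, 1.0, 1.5, 2.5 and 24 h.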
# [4] = target: T1, Muscarinic acetylcholine receptor DM1 (Drosophila melanogaster, UniProt P16395); assay: Displacement of [3H]QNB from Drosophila melanogaster mAChR by scintillation counting
# T1 sequence (P16395 whole entry): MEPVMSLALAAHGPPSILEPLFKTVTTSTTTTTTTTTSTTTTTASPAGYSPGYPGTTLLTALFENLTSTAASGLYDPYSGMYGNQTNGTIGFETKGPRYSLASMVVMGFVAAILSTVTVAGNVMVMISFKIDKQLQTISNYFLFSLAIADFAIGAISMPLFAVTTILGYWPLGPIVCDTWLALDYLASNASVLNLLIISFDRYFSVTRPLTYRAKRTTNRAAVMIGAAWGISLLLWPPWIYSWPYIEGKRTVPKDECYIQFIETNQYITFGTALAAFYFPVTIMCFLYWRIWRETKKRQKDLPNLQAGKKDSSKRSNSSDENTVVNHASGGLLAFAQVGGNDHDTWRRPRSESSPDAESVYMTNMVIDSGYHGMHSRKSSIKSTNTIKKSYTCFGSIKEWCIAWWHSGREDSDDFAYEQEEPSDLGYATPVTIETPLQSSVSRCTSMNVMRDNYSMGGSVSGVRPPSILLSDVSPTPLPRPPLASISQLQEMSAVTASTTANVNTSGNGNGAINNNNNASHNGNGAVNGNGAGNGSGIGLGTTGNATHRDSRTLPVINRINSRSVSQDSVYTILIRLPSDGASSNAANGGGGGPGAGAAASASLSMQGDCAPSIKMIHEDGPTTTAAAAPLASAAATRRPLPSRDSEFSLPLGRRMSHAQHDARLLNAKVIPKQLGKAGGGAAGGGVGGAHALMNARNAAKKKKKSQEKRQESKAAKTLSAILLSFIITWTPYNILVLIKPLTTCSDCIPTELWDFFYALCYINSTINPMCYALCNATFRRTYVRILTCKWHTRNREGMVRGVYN
# Musca domestica [5] = assay: Toxicity to Musca domestica (house fly) assessed as mortality at 25 ug/fly measured after 0.5 hr; assay type: functional; method in brief: as §1
# Musca domestica [6] = assay: Toxicity to Musca domestica (house fly) assessed as mortality at 25 ug/fly measured after 1.5 hr; assay type: functional; method in brief: as §1
# Musca domestica [7] = assay: Toxicity to Musca domestica (house fly) assessed as mortality at 25 ug/fly measured after 1 hr; assay type: functional; method in brief: as §1
# Musca domestica [8] = assay: Toxicity to Musca domestica (house fly) assessed as mortality at 25 ug/fly measured after 24 hr; assay type: functional; method in brief: as §1
# Musca domestica [9] = assay: Toxicity to Musca domestica (house fly) assessed as mortality at 7.5 ug/fly measured after 1.5 hr; assay type: functional; method in brief: as §1
# Musca domestica [10] = assay: Toxicity to Musca domestica (house fly) assessed as mortality at 7.5 ug/fly measured after 0.5 hr; assay type: functional; method in brief: as §1
# [11] = target: T1, Muscarinic acetylcholine receptor DM1; assay: Displacement of [3H]AF-DX 384 from Drosophila melanogaster mAChR by scintillation counting
# Musca domestica [12] = assay: Toxicity to Musca domestica (house fly) assessed as mortality at 7.5 ug/fly measured after 1 hr; assay type: functional; method in brief: as §1
# Musca domestica [13] = assay: Toxicity to Musca domestica (house fly) assessed as mortality at 25 ug/fly measured after 2.5 hr; assay type: functional; method in brief: as §1
# Musca domestica [14] = assay: Toxicity to Musca domestica (house fly) assessed as mortality at 7.5 ug/fly measured after 24 hr; assay type: functional; method in brief: as §1
# Musca domestica [15] = assay: Toxicity to Musca domestica (house fly) assessed as mortality at 75 ug/fly measured after 1 hr; assay type: functional; method in brief: as §1
# Musca domestica [16] = assay: Toxicity to Musca domestica (house fly) assessed as mortality at 75 ug/fly measured after 2.5 hr; assay type: functional; method in brief: as §1
# Musca domestica [17] = assay: Toxicity to Musca domestica (house fly) assessed as mortality at 75 ug/fly measured after 24 hr; assay type: functional; method in brief: as §1
# Musca domestica [18] = assay: Toxicity to Musca domestica (house fly) assessed as mortality at 75 ug/fly measured after 0.5 hr; assay type: functional; method in brief: as §1
# Musca domestica [19] = assay: Toxicity to Musca domestica (house fly) assessed as mortality at 75 ug/fly measured after 1.5 hr; assay type: functional; method in brief: as §1
# Musca domestica [20] = assay: Ex vivo inhibition of [3H]QNB binding in brain of Musca domestica (house fly) at 25 ug/fly measured after 0.5 hr; assay type: functional
# Method in brief: (§2)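 Adult female houseflies pretreated with PPP (2.5 µg/fly, topical in acetone, 90 min), then dosed by intrathoracic injection in 0.22 µL water or 25-50% Me2SO/water. Heads were taken 0.5 or 24 h later and homogenized (50 per batch) in 50 mM sodium phosphate pH 7.4. Filtrate (~800 µg protein) was bound with 0.5 nM [3H]QNB, 60 min, 25 °C. Values are relative to vehicle-treated flies; 6−8 measurements over two experiments.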
# Musca domestica [21] = assay: Ex vivo inhibition of [3H]QNB binding in brain of Musca domestica (house fly) at 75 ug/fly measured after 0.5 hr; assay type: functional; method in brief: as §2
# Musca domestica [22] = assay: Ex vivo inhibition of [3H]QNB binding in brain of Musca domestica (house fly) at 75 ug/fly measured after 24 hr; assay type: functional; method in brief: as §2
# Musca domestica [23] = assay: Ex vivo inhibition of [3H]QNB binding in brain of Musca domestica (house fly) at 25 ug/fly measured after 24 hr; assay type: functional; method in brief: as §2
# Chain of Muscarinic acetylcholine receptor DM1 (Drosophila melanogaster) (P16395 whole entry): as above
Compound,Ki [4],Activity (Musca domestica [5]),Activity (Musca domestica [6]),Activity (Musca domestica [7]),Activity (Musca domestica [8]),Ki [11],Activity (Musca domestica [13]),Activity (Musca domestica [15]),Activity (Musca domestica [16]),Activity (Musca domestica [17]),Activity (Musca domestica [18]),Activity (Musca domestica [19]),also measured
O=[N+]([O-])/N=C1\NCCN1Cc1ccc(Cl)nc1,,,,,,,,,,,,,inhibition [1]: 3%; inhibition [2]: 1%
COc1ccccc1CNCCCCCCNCCCCCCCCNCCCCCCNCc1ccccc1OC.Cl.Cl.Cl.Cl [METHOCTRAMINE HYDROCHLORIDE],2850 nM,100%,100%,100%,100%,3860 nM,100%,,,,,,Activity (Musca domestica [3]): 0%; Activity (Musca domestica [9]): 0%; Activity (Musca domestica [10]): 17%; Activity (Musca domestica [12]): 10%; Activity (Musca domestica [14]): 3%
CC(=O)OC1CN2CCC1CC2 (stereo not drawn) [ACECLIDINE],130000 nM,33%,3%,3%,0%,114000 nM,3%,30%,10%,3%,100%,27%,
CC#CCOC(=O)C1=CCCN(C)C1 [ARECAIDINE BUT-2-YNYL ESTER],1500 nM,3%,3%,3%,3%,1560 nM,3%,9%,8%,4%,10%,9%,
O=C1CCCN1CC#CCN1CCCC1 [OXOTREMORINE],19400 nM,,,,,21500 nM,,,,,,,
O=[N+]([O-])NC1=NCCN1Cc1ccc(Cl)nc1 [IMIDACLOPRID],> 100000 nM,,,,,> 100000 nM,,,,,,,
CCOC(=O)c1c(C)[nH]c2ccc3c(c12)CN1CCc2cc(OC)ccc2C1O3 (stereo not drawn),1030 nM,20%,13%,13%,13%,1430 nM,13%,,,,,,
CN1CCN(CC(=O)N2c3ccccc3C(=O)Nc3cccnc32)CC1 [PIRENZEPINE],430 nM,20%,7%,7%,7%,390 nM,7%,27%,13%,10%,27%,20%,
CC[C@@H]1C(=O)OC[C@@H]1Cc1cncn1C [PILOCARPINE],,3%,0%,0%,0%,,0%,23%,7%,7%,67%,10%,
CCOP(=O)(OCC)Oc1ccc([N+](=O)[O-])cc1 [PARAOXON],> 100000 nM,,,,,> 100000 nM,,,,,,,inhibition [1]: 13%; inhibition [2]: 0%
Br.CN1[C@@H]2C[C@@H](OC(=O)[C@H](CO)c3ccccc3)C[C@H]1[C@@H]1O[C@@H]12.O.O.O [SCOPOLAMINE HYDROBROMIDE],,10%,3%,3%,3%,,3%,3%,0%,0%,20%,0%,
C#CCOC(=O)C1=CCCN(C)C1 [ARECAIDINE PROPARGYL ESTER],4490 nM,17%,0%,0%,0%,5200 nM,0%,100%,100%,87%,100%,100%,
CCOP(=O)(OCC)Oc1nc(Cl)c(Cl)cc1Cl [CHLORPHRIFOS OXON],> 100000 nM,,,,,> 100000 nM,,,,,,,inhibition [1]: 29%; inhibition [2]: 17%
Cc1ccc(C[N+](C)(C)C)o1 [5-METHYLFURMETHIODIDE],14900 nM,,,,,12300 nM,,,,,,,
Cc1noc(C2CN3CCC2CC3)n1 (stereo not drawn),1320 nM,47%,13%,20%,3%,1330 nM,3%,83%,33%,13%,100%,60%,inhibition (INH) (Musca domestica [20]): 49%; inhibition (INH) (Musca domestica [21]): 80%; inhibition (INH) (Musca domestica [22]): 16%; inhibition (INH) (Musca domestica [23]): 9%
C[N+]1(C)[C@@H]2CC[C@H]1C[C@@H](OC(=O)C(CO)c1ccccc1)C2.O=[N+]([O-])[O-] (stereo partly drawn) [METHYLATROPINE NITRATE],2.4 nM,17%,7%,7%,13%,1.8 nM,7%,23%,20%,7%,23%,20%,
CN1[C@@H]2CC[C@H]1C[C@@H](OC(=O)N1Cc3ccccc3NC1=O)C2,640 nM,23%,10%,17%,0%,570 nM,0%,43%,17%,7%,70%,23%,
